Measured values: ChEMBL document CHEMBL1134325, “Diaminoindanes as microsomal triglyceride transfer protein inhibitors” (J Med Chem, 2001)

How the values were obtained:
Canis familiaris [1] = test: Inhibition of plasma total cholesterol in the normolipidemic dogs after day 4 of oral administration of 10 mg/kg/ day.; format: functional, Canis lupus familiaris
Procedure, shortened: (§1)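 Normolipidemic dogs dosed once daily for 4 days by oral gavage, compound suspended in cornstarch vehicle. Plasma sampled 24 h after dosing on days 0, 2, 3 and 4, assayed for triglycerides and total cholesterol (mg/dL). Mean percent inhibition versus day-0 level is given for treated dogs; n = 6 per group; significance by one-way ANOVA, p < 0.05.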

Canis familiaris [2] = test: Inhibition of plasma total cholesterol in the normolipidemic dogs after day 3 of oral administration of 10 mg/kg/ day.; format: functional, Canis lupus familiaris; procedure, shortened: as §1
Canis familiaris [3] = test: Inhibition of plasma total cholesterol in the normolipidemic dogs after day 4 of oral administration of 1 mg/kg/ day; format: functional, Canis lupus familiaris; procedure, shortened: as §1
Canis familiaris [4] = test: Inhibition of plasma total triglycerides in the normolipidemic dogs after day 0 of oral administration of 5 mg/kg/ day.; format: functional, Canis lupus familiaris; procedure, shortened: as §1
Canis familiaris [5] = test: Inhibition of plasma total triglycerides in the normolipidemic dogs after day 0 of oral administration of 2.5 mg/kg/ day.; format: functional, Canis lupus familiaris; procedure, shortened: as §1
Canis familiaris [6] = test: Inhibition of plasma total triglycerides in the normolipidemic dogs after day 4 of oral administration of 1 mg/kg/ day; format: functional, Canis lupus familiaris
Rattus norvegicus [7] = test: Inhibition of total cholesterol in normolipidemic rats after 6 hr of 10 mg/kg oral dosing; format: functional
Procedure, shortened: (§2)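 Overnight-fasted normolipidemic rats received a single oral dose in cornstarch vehicle. Blood was drawn at 2, 6 and 24 h post-dose and assayed for triglycerides and total cholesterol, with free access to food after the 6 h sample. Value is mean percent inhibition versus a separate vehicle-treated group, unpaired t test p < 0.05, NS = no significant change, N = 6.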

Canis familiaris [8] = test: Inhibition of plasma total triglycerides in the normolipidemic dogs after day 4 of oral administration of 5 mg/kg/ day; format: functional, Canis lupus familiaris
Canis familiaris [9] = test: Inhibition of plasma total triglycerides in the normolipidemic dogs after day 3 of oral administration of 1 mg/kg/ day.; format: functional, Canis lupus familiaris; procedure, shortened: as §1
Canis familiaris [10] = test: Inhibition of plasma total triglycerides in the normolipidemic dogs after day 0 of oral administration of 1 mg/kg/ day.; format: functional, Canis lupus familiaris; procedure, shortened: as §1
Canis familiaris [11] = test: Inhibition of plasma total cholesterol in the normolipidemic dogs after day 2 of oral administration of 1 mg/kg/ day.; format: functional, Canis lupus familiaris; procedure, shortened: as §1
Rattus norvegicus [12] = test: Inhibition of total cholesterol in normolipidemic rats after 6 hr of 50 mg/kg oral dosing; format: functional; procedure, shortened: as §2
Rattus norvegicus [13] = test: Inhibition of plasma triglycerides in normolipidemic rats after 2 hr of 10 mg/kg oral dosing; format: functional; procedure, shortened: as §2
Canis familiaris [14] = test: Inhibition of plasma total triglycerides in the normolipidemic dogs after day 2 of oral administration of 5 mg/kg/ day.; format: functional, Canis lupus familiaris; procedure, shortened: as §1
Canis familiaris [15] = test: Inhibition of plasma total cholesterol in the normolipidemic dogs after day 2 of oral administration of 5 mg/kg/ day.; format: functional, Canis lupus familiaris; procedure, shortened: as §1
Canis familiaris [16] = test: Inhibition of plasma total cholesterol in the normolipidemic dogs after day 0 of oral administration of 2.5 mg/kg/ day.; format: functional, Canis lupus familiaris; procedure, shortened: as §1
Canis familiaris [17] = test: Inhibition of plasma total cholesterol in the normolipidemic dogs after day 0 of oral administration of 1 mg/kg/ day.; format: functional, Canis lupus familiaris; procedure, shortened: as §1
Canis familiaris [18] = test: Inhibition of plasma total triglycerides in the normolipidemic dogs after day 0 of oral administration of 10 mg/kg/ day.; format: functional, Canis lupus familiaris; procedure, shortened: as §1
Canis familiaris [19] = test: Inhibition of plasma total cholesterol in the normolipidemic dogs after day 4 of oral administration of 2.5 mg/kg/ day; format: functional, Canis lupus familiaris; procedure, shortened: as §1
Rattus norvegicus [20] = test: Inhibition of plasma triglycerides in normolipidemic rats after 2 hr of 50 mg/kg oral dosing; format: functional; procedure, shortened: as §2
Rattus norvegicus [21] = test: Inhibition of total cholesterol in normolipidemic rats after 2 hr of 50 mg/kg oral dosing; format: functional; procedure, shortened: as §2
Canis familiaris [22] = test: Inhibition of plasma total triglycerides in the normolipidemic dogs after day 2 of oral administration of 1 mg/kg/ day.; format: functional, Canis lupus familiaris; procedure, shortened: as §1
Canis familiaris [23] = test: Inhibition of plasma total triglycerides in the normolipidemic dogs after day 3 of oral administration of 10 mg/kg/ day.; format: functional, Canis lupus familiaris
Canis familiaris [24] = test: Inhibition of plasma total cholesterol in the normolipidemic dogs after day 4 of oral administration of 5 mg/kg/ day; format: functional, Canis lupus familiaris; procedure, shortened: as §1
Rattus norvegicus [25] = test: Inhibition of plasma triglycerides in normolipidemic rats after 6 hr of 50 mg/kg oral dosing; format: functional; procedure, shortened: as §2
Rattus norvegicus [26] = test: Inhibition of total cholesterol in normolipidemic rats after 2 hr of 10 mg/kg oral dosing; format: functional; procedure, shortened: as §2
Canis familiaris [27] = test: Inhibition of plasma total triglycerides in the normolipidemic dogs after day 3 of oral administration of 5 mg/kg/ day.; format: functional, Canis lupus familiaris
Rattus norvegicus [28] = test: Inhibition of plasma triglycerides in normolipidemic rats after 6 hr of 10 mg/kg oral dosing; no significant change; format: functional, organism-based; design: dose 10 mg/kg; procedure, shortened: as §2
Canis familiaris [29] = test: Inhibition of plasma total triglycerides in the normolipidemic dogs after day 3 of oral administration of 2.5 mg/kg/ day.; format: functional, Canis lupus familiaris
[30] = biological target: T1, Microsomal triglyceride transfer protein large subunit (Homo sapiens, UniProt P55157); test: In vitro inhibitory activity against MTP using MTP transfer assay
T1 sequence (P55157 whole entry): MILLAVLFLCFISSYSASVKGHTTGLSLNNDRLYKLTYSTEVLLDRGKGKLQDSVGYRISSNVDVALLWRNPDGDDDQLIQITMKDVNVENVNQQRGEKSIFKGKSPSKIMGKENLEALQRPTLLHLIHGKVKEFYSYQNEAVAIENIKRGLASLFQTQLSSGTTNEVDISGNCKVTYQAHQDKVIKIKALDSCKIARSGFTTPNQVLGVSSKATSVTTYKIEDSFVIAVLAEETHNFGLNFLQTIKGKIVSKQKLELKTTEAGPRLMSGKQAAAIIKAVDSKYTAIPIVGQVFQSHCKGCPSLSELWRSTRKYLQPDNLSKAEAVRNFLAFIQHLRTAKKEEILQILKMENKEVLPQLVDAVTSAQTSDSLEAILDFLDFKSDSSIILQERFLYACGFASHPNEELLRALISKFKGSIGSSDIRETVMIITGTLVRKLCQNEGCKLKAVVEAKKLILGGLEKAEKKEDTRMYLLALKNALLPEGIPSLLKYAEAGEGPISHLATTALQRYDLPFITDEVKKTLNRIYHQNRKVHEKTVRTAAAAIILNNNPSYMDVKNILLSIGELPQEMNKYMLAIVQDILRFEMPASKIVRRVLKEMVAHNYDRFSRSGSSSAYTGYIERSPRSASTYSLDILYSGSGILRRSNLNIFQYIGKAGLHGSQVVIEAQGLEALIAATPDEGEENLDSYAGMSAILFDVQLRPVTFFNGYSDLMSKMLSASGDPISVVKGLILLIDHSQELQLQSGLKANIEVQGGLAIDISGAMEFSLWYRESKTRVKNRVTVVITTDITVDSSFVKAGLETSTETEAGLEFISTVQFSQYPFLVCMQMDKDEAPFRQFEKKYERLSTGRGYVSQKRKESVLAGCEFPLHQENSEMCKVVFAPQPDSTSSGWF

Canis familiaris [31] = test: Inhibition of plasma total triglycerides in the normolipidemic dogs after day 4 of oral administration of 10 mg/kg/ day; format: functional, Canis lupus familiaris
Canis familiaris [32] = test: Inhibition of plasma total cholesterol in the normolipidemic dogs after day 0 of oral administration of 5 mg/kg/ day.; format: functional, Canis lupus familiaris; procedure, shortened: as §1
Canis familiaris [33] = test: Inhibition of plasma total triglycerides in the normolipidemic dogs after day 2 of oral administration of 2.5 mg/kg/ day.; format: functional, Canis lupus familiaris; procedure, shortened: as §1
Canis familiaris [34] = test: Inhibition of plasma total cholesterol in the normolipidemic dogs after day 3 of oral administration of 2.5 mg/kg/ day.; format: functional, Canis lupus familiaris; procedure, shortened: as §1
Rattus norvegicus [35] = test: Inhibition of plasma triglycerides in normolipidemic rats after 24 h of 10 mg/kg oral dosing; format: functional; procedure, shortened: as §2
Canis familiaris [36] = test: Inhibition of plasma total cholesterol in the normolipidemic dogs after day 0 of oral administration of 10 mg/kg/ day.; format: functional, Canis lupus familiaris; procedure, shortened: as §1
Canis familiaris [37] = test: Inhibition of plasma total cholesterol in the normolipidemic dogs after day 2 of oral administration of 2.5 mg/kg/ day.; format: functional, Canis lupus familiaris; procedure, shortened: as §1
Rattus norvegicus [38] = test: Inhibition of total cholesterol in normolipidemic rats after 24 hr of 10 mg/kg oral dosing; format: functional; procedure, shortened: as §2
Rattus norvegicus [39] = test: Inhibition of total cholesterol in normolipidemic rats after 24 hr of 50 mg/kg oral dosing; format: functional; procedure, shortened: as §2
Canis familiaris [40] = test: Inhibition of plasma total cholesterol in the normolipidemic dogs after day 3 of oral administration of 5 mg/kg/ day.; format: functional, Canis lupus familiaris; procedure, shortened: as §1
Canis familiaris [41] = test: Inhibition of plasma total triglycerides in the normolipidemic dogs after day 4 of oral administration of 2.5 mg/kg/ day; format: functional, Canis lupus familiaris
Canis familiaris [42] = test: Inhibition of plasma total triglycerides in the normolipidemic dogs after day 2 of oral administration of 10 mg/kg/ day.; format: functional, Canis lupus familiaris; procedure, shortened: as §1
Canis familiaris [43] = test: Inhibition of plasma total cholesterol in the normolipidemic dogs after day 2 of oral administration of 10 mg/kg/ day.; format: functional, Canis lupus familiaris; procedure, shortened: as §1
Canis familiaris [44] = test: Inhibition of plasma total cholesterol in the normolipidemic dogs after day 3 of oral administration of 1 mg/kg/ day.; format: functional, Canis lupus familiaris; procedure, shortened: as §1
Rattus norvegicus [45] = test: Inhibition of plasma triglycerides in normolipidemic rats after 24 hr of 50 mg/kg oral dosing; format: functional; procedure, shortened: as §2

COC(=O)N1CCN([C@H]2Cc3ccc(NC(=O)c4cccc(C)c4-c4ccc(C(F)(F)F)cc4)cc3C2)CC1
Lipid level (Canis familiaris [1]): <31 mg/dL
Lipid level (Canis familiaris [2]): 50 mg/dL
Lipid level (Canis familiaris [3]): <73 mg/dL
Lipid level (Canis familiaris [4]): 37 mg/dL
Lipid level (Canis familiaris [5]): 58 mg/dL
Lipid level (Canis familiaris [6]): 28 mg/dL
Reduction (Rattus norvegicus [7]): 29%
Lipid level (Canis familiaris [8]): 14 mg/dL
Lipid level (Canis familiaris [9]): 26 mg/dL
Lipid level (Canis familiaris [10]): 38 mg/dL
Lipid level (Canis familiaris [11]): 91 mg/dL
Reduction (Rattus norvegicus [12]): 50%
Reduction (Rattus norvegicus [13]): 70%
Lipid level (Canis familiaris [14]): 20 mg/dL
Lipid level (Canis familiaris [15]): 79 mg/dL
Lipid level (Canis familiaris [16]): 109 mg/dL
Lipid level (Canis familiaris [17]): 120 mg/dL
Lipid level (Canis familiaris [18]): 62 mg/dL
Lipid level (Canis familiaris [19]): <42 mg/dL
Reduction (Rattus norvegicus [20]): 80%
Reduction (Rattus norvegicus [21]): 35%
Lipid level (Canis familiaris [22]): 28 mg/dL
Lipid level (Canis familiaris [23]): 18 mg/dL
Lipid level (Canis familiaris [24]): 38 mg/dL
Reduction (Rattus norvegicus [25]): 56%
Reduction (Rattus norvegicus [26]): 40%
Lipid level (Canis familiaris [27]): 17 mg/dL
NS (Rattus norvegicus [28]): no significant change
Lipid level (Canis familiaris [29]): 20 mg/dL
IC50 [30]: 40 nM
Lipid level (Canis familiaris [31]): 19 mg/dL
Lipid level (Canis familiaris [32]): 127 mg/dL
Lipid level (Canis familiaris [33]): 28 mg/dL
Lipid level (Canis familiaris [34]): 53 mg/dL
Reduction (Rattus norvegicus [35]): 29%
Lipid level (Canis familiaris [36]): 143 mg/dL
Lipid level (Canis familiaris [37]): 67 mg/dL
Reduction (Rattus norvegicus [38]): 15%
Reduction (Rattus norvegicus [39]): 18%
Lipid level (Canis familiaris [40]): <53 mg/dL
Lipid level (Canis familiaris [41]): 25 mg/dL
Lipid level (Canis familiaris [42]): 24 mg/dL
Lipid level (Canis familiaris [43]): 79 mg/dL
Lipid level (Canis familiaris [44]): 83 mg/dL
Reduction (Rattus norvegicus [45]): 44%
